Here are results for twelve compounds from ChEMBL document CHEMBL5543076, “Chromone-based small molecules for multistep shutdown of arachidonate pathway: Simultaneous inhibition of COX-2, 15-LOX and mPGES-1 enzymes” (Eur J Med Chem, 2024).

Structures are written as SMILES. pIC50: −log10 of the molar value. Calls of active or inactive are those of the source. The calls are words filed in the database; no cut-off is given here.

The pIC50 is −log10 of the IC50, conventionally taken in molar units. A low value points to a large IC50.

The target of data set [1] is T1, Prostaglandin G/H synthase 1 (Ovis aries, UniProt P05979).
T1 sequence (P05979 whole entry): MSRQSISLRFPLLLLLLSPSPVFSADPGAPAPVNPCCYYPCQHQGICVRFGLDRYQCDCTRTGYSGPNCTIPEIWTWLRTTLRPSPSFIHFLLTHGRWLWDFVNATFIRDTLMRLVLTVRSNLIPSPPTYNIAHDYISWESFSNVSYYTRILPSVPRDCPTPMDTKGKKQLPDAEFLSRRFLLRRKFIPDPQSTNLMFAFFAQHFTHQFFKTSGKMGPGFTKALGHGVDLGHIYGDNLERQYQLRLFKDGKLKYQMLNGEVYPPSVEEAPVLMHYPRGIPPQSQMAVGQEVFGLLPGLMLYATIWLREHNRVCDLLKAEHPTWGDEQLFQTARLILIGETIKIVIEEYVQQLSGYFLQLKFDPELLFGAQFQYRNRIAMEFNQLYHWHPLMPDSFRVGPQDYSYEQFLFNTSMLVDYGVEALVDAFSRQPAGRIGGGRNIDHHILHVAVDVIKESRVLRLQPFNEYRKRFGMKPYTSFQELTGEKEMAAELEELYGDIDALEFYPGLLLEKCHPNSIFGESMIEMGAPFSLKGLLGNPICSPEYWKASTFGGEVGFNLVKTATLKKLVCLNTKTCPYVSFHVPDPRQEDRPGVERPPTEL
Kind of data set: Inhibition of ovine COX-1 by colorimetric assay. The method, boiled down: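 Ovine COX-1 enzyme kit, run following the manufacturer's instructions; IC50 reported as mean of three replicates.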

The nature of data set [2]: Inhibition of soybean 15-LOX. Also noted: species or system Glycine max. The method in brief: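 Soybean 15-LOX activity measured with a lipoxygenase inhibitor screening kit per the manufacturer's instructions; IC50 determined.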
Data set [3] deals with RAW264.7. Kind of data set: Antiinflammatory activity against LPS-induced mouse RAW264.7 cells assessed as downregulation of COX-2 level at 50 ug/ml incubated for 24 hrs by RT-PCR analysis relative to control. As to conditions: dose 50 µg/ml. Format: functional.
Data set [4] has as its system RAW264.7. Put plainly: Antiinflammatory activity against LPS-induced mouse RAW264.7 cells assessed as downregulation of iNOS level at 50 ug/ml incubated for 24 hrs by RT-PCR analysis relative to control. Format: functional. The settings on record: dose 50 µg/ml.
For data set [5], the system named is Rattus norvegicus. Kind of data set: Antiinflammatory activity in formalin-induced paw edema in Wistar rat model assessed as reduction in paw edema volume at 5 mg/kg, po administered once daily via gavage by 7 days by vernier caliper method. Format: functional, organism-based. As to conditions: time 7.0 day.
In data set [6] the test system is RAW264.7. Put plainly: Antiinflammatory activity against LPS-induced mouse RAW264.7 cells assessed as downregulation of IL-1 beta level at 50 ug/ml incubated for 24 hrs by RT-PCR analysis relative to control. Format: functional. As to conditions: dose 50 µg/ml.
Data set [7] deals with RAW264.7. Kind of data set: Antiinflammatory activity against LPS-induced mouse RAW264.7 cells assessed as upregulation of IL-10 level at 50 ug/ml incubated for 24 hrs by RT-PCR analysis relative to control. Format: functional. As to conditions: dose 50 µg/ml.
The nature of data set [8]: Toxicity in Wistar rat assessed as effect on gastric ulcer measured after 8 days. As to conditions: in vivo, 192 h, time 8 day. The method in brief:
(§1)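 Female Wistar rats dosed for eight days; stomachs then removed for gross inspection of ulceration and histology on H&E-stained sections.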

For data set [9], the system named is RAW264.7. Kind of data set: Cytotoxicity against mouse RAW264.7 cells measured after 72 hrs by MTT assay. Format: functional, cell-based. The method, boiled down:
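RAW264.7 cells were seeded at 4 × 10³ per well with compound (100 to 0.4 μg/ml, in DMSO) for 72 h at 37 °C, 5% CO2. MTT (5 mg/ml solution) was added for 4 h, formazan dissolved in DMSO, and absorbance read at 490 nm.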
In general terms: Formazan colour is commonly taken as a measure of viable cells.

Data set [10] deals with T2, Prostaglandin E synthase (Homo sapiens, UniProt O14684).
T2 sequence (O14684 whole entry): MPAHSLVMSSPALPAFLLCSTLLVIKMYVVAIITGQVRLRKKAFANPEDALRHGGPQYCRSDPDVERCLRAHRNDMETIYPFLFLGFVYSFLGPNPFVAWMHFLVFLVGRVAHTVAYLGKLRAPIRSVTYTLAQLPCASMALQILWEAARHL
Put plainly: Inhibition of human mPGE2S1 using PGH2 as substrate measured after 5 mins by ELISA method. The method in brief:
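Cell-free assay using microsomes from interleukin-1β-stimulated human A549 lung carcinoma cells as enzyme source. Reaction contained 20 μM PGH2 and 2.5 mM glutathione with serial inhibitor dilutions, 5 min at room temperature. Stopped with SnCl2, which converts leftover PGH2 to PGF2α. PGE2 measured by ELISA; IC50 ± SD from log dose–response curve.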

Data set [11] in a line: Toxicity in Wistar rat assessed as effect on epithelium measured after 8 days by H and E staining based analysis. The settings on record: in vivo, 192 h, time 8 day. The method, boiled down: as §1
The subject of data set [12] is RAW264.7. Put plainly: Antiinflammatory activity against LPS-induced mouse RAW264.7 cells assessed as downregulation of TNF-alpha level at 50 ug/ml incubated for 24 hrs by RT-PCR analysis relative to control. Format: functional. As to conditions: dose 50 µg/ml.
Data set [13] is described as follows: Toxicity in Wistar rat assessed as abundant submucosal infiltration measured after 8 days by H and E staining based analysis. As to conditions: in vivo, 192 h, time 8 day. The method in brief: as §1
A short description of data set [14]: Toxicity in Wistar rat assessed as congested vessels measured after 8 days by H and E staining based analysis. As to conditions: in vivo, 192 h, time 8 day. The method, boiled down:
as §1

Data set [15] in a line: Toxicity in Wistar rat assessed as effect on ulceration measured after 8 days by H and E staining based analysis. As to conditions: in vivo, 192 h, time 8 day. The method in brief: as §1
Data set [16] can be described thus: Toxicity in Wistar rat assessed as dilation of submucosal blood vessels measured after 8 days by H and E staining based analysis. The settings on record: 192 h, time 8 day. The method in brief: as §1
Data set [17] can be described thus: Toxicity in Wistar rat assessed as increase in submucosal inflammatory cells measured after 8 days by H and E staining based analysis. The settings on record: 192 h, time 8 day. The method, boiled down:
as §1

On to `CN/N=C/c1coc2cc(OC)ccc2c1=O`, for which the negative logarithm of the IC50 (pIC50) is 5.44 in [1] and 5.37 in [2].
Consider `O=C(N/N=C/c1coc2ccccc2c1=O)OCc1ccccc1`, for which the Activity in data set [3] is on record as 33%; in data set [4] it was 32%; in [6] it was 54%; in data set [7], 43%; in [8], “Non-Toxic”; in [11] it was “Non-Toxic”. For the same compound, the Activity in data set [12] is 32%; in [13], “Toxic”; in data set [14], “Toxic”. Further, the pIC50 is 4.91 in data set [1], 5.39 in data set [10] and 5.76 in [2]. The outcome in data set [5] was Active. Further, the result in data set [9] was inactive.
Take `CN/N=C/c1coc2ccccc2c1=O`: the negative-log IC50 (pIC50) is 5.39 in [1] and 5.35 in [2].
On to `COC(=O)N/N=C/c1coc2cc(OC)ccc2c1=O`, for which the pIC50 in data set [1] is 5.22; in data set [2], 5.34.
For `CN/N=C/c1coc2ccc(OC)cc2c1=O` the same measures were 5.06 and 5.49.
With `O=C([O-])Cc1ccccc1Nc1c(Cl)cccc1Cl.[Na+]` [DICLOFENAC SODIUM], the results for the Activity result in data set [11], in data set [13] and in data set [14] were “Non-Toxic”, “Toxic” and “Toxic”, respectively.
Compound `O=c1c(O)c(-c2ccc(O)c(O)c2)oc2cc(O)cc(O)c12` [QUERCETIN] showed a negative-log IC50 (pIC50) in [2] of 5.48.
For `Cc1ccc(-c2cc(C(F)(F)F)nn2-c2ccc(S(N)(=O)=O)cc2)cc1` [CELECOXIB], in [15], the Activity entry is “Non-Toxic”. In data set [10], this compound gave a pIC50 of 4.70.
Turning to `COC(=O)N/N=C/c1coc2ccc(OC)cc2c1=O`, the values for the negative logarithm of the IC50 (pIC50) in data set [1] and in data set [2] were 5.16 and 5.39, respectively.
In the case of `COc1ccc2occ(/C=N/NC(=O)OCc3ccccc3)c(=O)c2c1`, the Activity in data set [3] is reported as 33%; in data set [4], 32%; in data set [6], 54%; in data set [7], 43%; in [16], “Toxic”; in [8], “Non-Toxic”. For the same compound, the Activity entry was “Toxic” in data set [17], “Non-Toxic” in [11] and 32% in data set [12]. Further, the pIC50 in data set [1] is 5.01; in data set [10] it was 5.31; in data set [2], 5.52. For the same compound, the result in data set [5] was Active. In data set [9], the result was inactive.
On to `COC(=O)N/N=C/c1coc2ccccc2c1=O`, for which the pIC50 was 5.13 in data set [1], 5.43 in [10] and 5.56 in data set [2].
Consider `COc1ccc2c(=O)c(/C=N/NC(=O)OCc3ccccc3)coc2c1`, for which the Activity is recorded as 33% in data set [3]; 32% in data set [4]; 54% in data set [6]; 43% in data set [7]; “Toxic” in [16]; “Non-Toxic” in data set [8]. Moreover, the Activity result is on record as “Toxic” in data set [17], “Non-Toxic” in data set [11] and 32% in data set [12]. Further, the pIC50 in [1] was 4.95; in data set [10], 5.55; in [2], 5.62. Besides, in data set [5], the outcome was Active. Also, in data set [9], the result was inactive.
